Results from different studies.
Converted amounts (≈) assume the structure as drawn.

| Compound | organism | test | system | conditions | measurement | result |
| --- | --- | --- | --- | --- | --- | --- |
| COc1ccc(C=NNC(=O)CSc2nc3c(C)cccc3c(=O)n2-c2ccccc2)cc1OS(C)(=O)=O | Pseudomonas aeruginosa | microbial growth, well diffusion |  | 20 µg/mL | inhibition zone | 2 mm |
| CC1(C)S[C@@H]2[C@H](NC(=O)[C@H](N)c3ccccc3)C(=O)N2[C@H]1C(=O)O | Kocuria | microbial growth, broth dilution |  |  | MIC | 1.34 µM |
| CO[C@H]1/C=C/O[C@@]2(C)Oc3c(C)c(O)c4c(c3C2=O)C2=NC3(CCN(CC(C)C)CC3)NC2=C(NC(=O)/C(C)=C\C=C\[C@H](C)[C@H](O)[C@@H](C)[C@@H](O)[C@@H](C)[C@H](OC(C)=O)[C@@H]1C)C4=O | Mycobacteroides abscessus | microbial growth, agar dilution | ATCC19977 |  | MIC | 11.2 µM |
| O=C(O)c1cn(C2CC2)c2cc(N3CCNCC3)c(F)cc2c1=O | Pseudomonas aeruginosa | microbial growth, broth dilution |  |  | MIC90 | 1.56 µM (≈ 0.517 µg/mL) |
| CNC(C)C1CCC(N)C(OC2C(N)CC(N)C(OC3OCC(C)(O)C(NC)C3O)C2O)O1 (stereo not shown) | Pseudomonas aeruginosa | microbial killing, broth dilution | ATCC27853 | 24 h | MBC | 8000 µM (≈ 3820 µg/mL) |
| CCCS(=O)(=O)Oc1ccc(C=NNC(=O)CSc2nc3c(C)cccc3c(=O)n2-c2ccccc2)cc1OC | Pseudomonas aeruginosa | microbial growth, well diffusion |  | 20 µg/mL | inhibition zone | 2 mm |
| CCOC(=O)/C=C1/SC(N/N=C/c2c(-c3ccc(F)cc3)nc3ncccn23)=NC1=O | Pseudomonas aeruginosa | microbial growth, well diffusion | ATCC27853 | 100 µg/mL | inhibition zone | 11 mm |
| Cc1ccc2[nH]nc(-c3nnc(Nc4ccc(F)cc4Cl)s3)c2c1 | Pseudomonas aeruginosa | microbial growth | ATCC27853 |  | MIC | 96.1 µg/mL |
| CN[C@H](CC(C)C)C(=O)N[C@H]1C(=O)N[C@@H](CC(N)=O)C(=O)N[C@H]2C(=O)N[C@H]3C(=O)N[C@H](C(=O)N[C@H](C(=O)O)c4cc(O)cc(O)c4-c4cc3ccc4O)[C@H](O)c3ccc(c(Cl)c3)Oc3cc2cc(c3O[C@@H]2O[C@H](CO)[C@@H](O)[C@H](O)[C@H]2O[C@H]2C[C@](C)(N)[C@H](O)[C@H](C)O2)Oc2ccc(cc2Cl)[C@H]1O | Kocuria | microbial growth, broth dilution |  |  | MIC | 0.67 µM |
| CC(=O)c1sc(N/N=C/c2c(-c3ccccc3)nc3ncccn23)nc1C | Pseudomonas aeruginosa | microbial growth, well diffusion | ATCC27853 | 100 µg/mL | inhibition zone | 14 mm |
